The list is not random: actives were taken first. Their share in the collection is about 1.2%.
TNAP act hiacc: TNAP (human) activation, high acceptor; activation factor at 20 µM; 200,000 tested, under 10 active; AID 1136; P05186; purified TNAP, CDP-star luminescence, 1 M DEA, 30 min; hits give high values; 0 = EDTA background, 1 = DMSO-only activity;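 active means activation factor at least 2 at 20 µM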
Target sequence (P05186 whole entry, looked up): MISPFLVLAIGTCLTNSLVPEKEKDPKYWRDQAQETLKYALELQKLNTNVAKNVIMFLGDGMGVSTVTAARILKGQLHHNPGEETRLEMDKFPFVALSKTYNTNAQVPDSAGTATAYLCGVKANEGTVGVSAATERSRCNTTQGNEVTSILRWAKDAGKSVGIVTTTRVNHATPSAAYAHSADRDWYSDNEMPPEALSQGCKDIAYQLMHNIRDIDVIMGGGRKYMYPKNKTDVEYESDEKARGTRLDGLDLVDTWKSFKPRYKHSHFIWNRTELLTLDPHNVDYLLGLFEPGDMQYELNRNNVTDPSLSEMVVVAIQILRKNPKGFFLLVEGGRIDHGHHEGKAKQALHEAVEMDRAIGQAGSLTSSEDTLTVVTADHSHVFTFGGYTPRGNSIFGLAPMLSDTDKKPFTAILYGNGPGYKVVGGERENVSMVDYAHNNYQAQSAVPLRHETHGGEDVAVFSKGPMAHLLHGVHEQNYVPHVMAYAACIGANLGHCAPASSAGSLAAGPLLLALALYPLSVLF
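Measured by: Luminescent substrate turnover signal | Test system: Human TNAP | Input: TNAP 1/800 final | Dosing: 20 µM single point | Schedule: 30 min, room temperature | Controls: EDTA wells as negative control, DMSO wells as positive control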
TNAP inh hiacc: blocks human TNAP under high phosphate acceptor concentration; purified TNAP, CDP-star luminescence, 1 M DEA; 0.03% of 200,000 active; P05186; inhibition, % at 20 µM;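 active means over 50% inhibition of tissue-nonspecific alkaline phosphatase at 20 µM in the single-dose screen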;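 further: plate controls were DMSO wells for no effect and EDTA-quenched wells as full inhibition for full effect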
Efa HMGR inh: inhibitors of class II HMG-CoA reductase from Enterococcus faecalis. purified E. faecalis HMGR, NADPH absorbance 340 nm kinetic. inhibition, % at 10 µM. 0.41% of 190,000 active. AID 1066;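 active means inhibition above a set limit, the median over all tested compounds plus 3 SD, cut at about 9.5% in these data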;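 further: enzyme runs in reverse so mevalonate oxidation gives rising NADPH absorbance; 0% = complete reaction with DMSO and 100% = background rate lacking mevalonate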
TNAP inh no acc: inhibitors of human TNAP without phosphate acceptor; P05186; purified TNAP, CDP-star luminescence, 30 min; inhibition, % at 20 µM; 0.26% of 200,000 active;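 active means tissue-nonspecific alkaline phosphatase inhibition above about 50% at 20 µM in the single-dose screen, limit read from the data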;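 further: 0% = DMSO negative control and 100% = EDTA positive control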
INS promoter inh: TRM-6 insulin promoter activity inhibition | TRM-6 cells, insulin promoter-eGFP reporter, imaging; reporter expression induced with tamoxifen | inhibition, % at 2 µM | 0.9% of 130,000 active | AID 1273;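 active means inhibition above the mean plus 3 SD, with well images judged a real hit on visual review, cut at about 60% in these data, passing the limit was not always enough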
An asterisk follows results filed as active; / = no result given.

SMILES	TNAP act hiacc	TNAP inh hiacc	Efa HMGR inh	TNAP inh no acc	INS promoter inh
CC(NC(=O)c1ccccc1N)c1ccccc1 (stereo unspecified)	1	-3	-6	-10	37
Oc1ccc(N=Nc2n[nH]c(-c3ccccc3)n2)cc1	0.7	31	-8	74*	3
C/C(=N/NC(=O)CNC(=O)c1cccc(F)c1)c1ccc2c(c1)CCCC2	1	0	-5	-9	/
O=C(CCCN1CC=C(n2c(=O)[nH]c3ccccc32)CC1)c1ccc(F)cc1	0.9	7	-5	63*	-64
COc1ccc(Nc2cc(Cl)nc(N)n2)cc1	1	-2	11*	-7	27
CC1CCCC(C)N1C(=O)COc1ccc(C(=O)Nc2ccccc2N2CCOCC2)cc1 (stereo unspecified)	1	-4	-3	-10	/
COc1cc(NC(=O)CN(C)Cc2ccc(OC(F)F)cc2)c(C)cc1[N+](=O)[O-]	1	-4	-3	-9	/
CCOC(=O)c1[nH]c2ccccc2c1NC(=O)c1ccc(S(=O)(=O)N2CCCC2)cc1	1	2	3	2	-2
CCCCC(=O)Nc1cccc(NC(=O)c2ccccc2Br)c1	1	-2	-2	-11	19
Cc1c(N2C(=O)c3cccc4cccc(c34)C2=O)c(=O)n(-c2ccccc2)n1C	1.1	-6	-1	-9	69*
COC(=O)c1c(NC(C)=O)sc(C(=O)Nc2ccccc2)c1C	1	1	1	-2	/
CCN(Cc1ccncc1)C(=O)CCc1nnc(CCc2ccccc2OC)o1	1	-4	-10	-7	/
Fc1cccc(Oc2nc3ccccc3n3cccc23)c1	1	2	-4	0	23
Cc1cccc(C)c1OCc1nnc2c3cnn(C)c3ncn12	1	-2	-5	74*	-42
Cc1cc2cc(CNC(=O)c3ccc(C)c([N+](=O)[O-])c3)ccc2[nH]1	1	-1	-1	-8	40
Cn1c(Cc2ccccc2)nnc1SCC(=O)c1ccc(Br)s1	1	-1	-3	-6	95*
Cn1cnnc1Sc1ccc(C(=O)NCCC(c2ccccc2)c2ccccc2)cc1[N+](=O)[O-]	1	-5	-3	-3	-54
O=C(Nc1ccc(N2CCN(C(=O)c3cccs3)CC2)c(Cl)c1)c1cccnc1	1	-4	11*	-4	/
COC(=O)c1ccc(C2C(C#N)=C(N)Oc3cc(C)n(C)c(=O)c32)cc1 (stereo unspecified)	1	-3	-1	-7	76*
CCN1CCN(c2cc(=O)n(Cc3ccc(F)cc3)c(=O)[nH]2)CC1	1.1	-5	-3	-7	78*
O=C(N/N=C/c1c[nH]c2ccccc12)c1cc(-c2ccccc2)n[nH]1	0.8	16	-5	87*	63
O=[N+]([O-])c1ccc(-c2csc3[n+]2CCS3)cc1	0.9	6	4	-7	-17
COc1ccc(/C=N/n2c(SC)nnc(C(C)(C)C)c2=O)cc1OC	1	-3	-3	-5	30
COCCn1c(SCC(=O)Nc2sc(C)c(C)c2C#N)nnc1-c1ccc(OC)cc1	1	-5	-4	-16	27
O=C(NC1CCCCC1)Oc1cccc2ccccc12	1.1	-8	2	-10	-23
SMILES	TNAP act hiacc	TNAP inh hiacc	Efa HMGR inh	TNAP inh no acc	INS promoter inh
O=C(Nc1ccsc1C(=O)NC1CCCCC1)c1ccc(F)cc1	1	0	5	-5	-25
CCC(C)/C(C)=N/NC(=O)c1ccc(CSc2nc3ccccc3s2)cc1 (stereo unspecified)	1	-4	-9	-1	100*
O=C(Nc1nnc(-c2ccc3c(c2)CCCC3)o1)c1c(F)cccc1F	1	3	10*	-1	36
O=C(O)c1cc(-c2ccc(N3CCOCC3)cc2)nn1-c1ccc(F)cc1F	1	-2	-12	-18	/
Nn1c(=O)[nH]c2c([nH]c3ccccc32)c1=O	1	-4	-5	-11	64
O=C(CNC(=S)N(Cc1ccccc1F)C1CCCCC1)NCCCN1CCOCC1	1.1	-8	13*	-36	0
COc1ccc(-c2nc(SCC(=O)Nc3cc(C)on3)n[nH]2)cc1	1	2	-2	70*	-57
CCO[C@@H]1OC(C(=O)Nc2ccccc2)=C[C@H](c2ccc(C(F)(F)F)cc2)[C@H]1CCCO	1.1	-10	12*	-11	/
CN(C)c1ncnc2c1ncn2C1OC(CO)C(O)C1O (stereo unspecified)	1	-4	-4	-11	92*
CCOC(=O)c1sc2nccc(OC)c2c1N=CNOC	1	-4	-2	-12	/
N#Cc1cnc(NOCc2ccc(Cl)cc2)nc1	1.1	-5	9.6*	-16	11
Cc1sc2ncnc(SCC(=O)NC(C)C(C)C)c2c1C (stereo unspecified)	1	-4	0	-15	/
CCCOc1ccc(C2/C(=C(\O)c3c(C)[nH]c(C(=O)OC)c3C)C(=O)C(=O)N2CCN(C)C)cc1 (stereo unspecified)	1.1	-6	0	-6	85*
COc1ccc(OC)c(NC(=O)NNC(=O)CCCOc2ccc(Cl)cc2C)c1	1.1	-7	16*	-8	/
CCCCc1nn2c(N)c(/C=C3\C=Nc4ccccc43)c(=O)nc2s1	0.9	10	1	66*	-67
Oc1ccc(N=Nc2n[nH]c(-c3ccc(Br)cc3)n2)cc1	0.6	44	-4	75*	-3
CCN(CC)C(=O)c1cnn(-c2ccccc2)c1NC(=O)c1cccs1	0.9	6	9.6*	0	-26
CC(=O)NC(CC(=O)OCC(=O)c1c(N)n(C)c(=O)n(C)c1=O)c1ccccc1 (stereo unspecified)	1.1	-8	7	-16	/
COc1ccc2ccc(=O)oc2c1	1	-4	15*	-10	38
Cc1c(NC(=S)NC(=O)C2CCCCC2)c(=O)n(-c2ccccc2)n1C	1	-1	7	-11	-11
COc1ccc(C(=O)Nc2ccc3c4c(cccc24)CC3)cc1	1	0	2	-7	100*
CCn1cc(S(=O)(=O)N2CCN(Cc3ccc(F)cc3)CC2)cn1	1	-2	-6	-8	-10
CCO[C@H]1OC(C(=O)Nc2ccccc2)=C[C@@H](c2ccc(Br)cc2)[C@@H]1CCCO	1	-4	-4	-6	/
O=C(O)CCn1c(SCc2cccc3ccccc23)nc2ccccc21	1	-2	-9	-12	/
COC(=O)c1ccc(CSc2nc3ccccc3o2)cc1	1	-3	1	-11	81*
COc1cc(/C=N/NC(=O)COc2c(C)cc([N+](=O)[O-])cc2C)ccc1OC(=O)c1ccccc1	1	-1	11*	0	0
Cc1cc(N)n(-c2nc3ccccc3s2)n1	1	-2	9.6*	-8	63
COc1ccc(NC(=O)N(Cc2cc3cc(OC)ccc3[nH]c2=O)CC2CCCO2)cc1 (stereo unspecified)	1	1	-3	-4	-18
O=C1c2ccccc2C(=O)C1c1ccc2ccccc2n1	1	2	15*	1	-25
Cn1cnnc1SCC(=O)NN(c1ccccc1)c1ccccc1	1	-2	6	-4	16
